Bioassay records from PubChem.
Compounds with a hit are over-represented: about 1% of the library has one in this group of screens.
PERK inhibitor = block of dimerizer-induced PERK translation repression, primary screen, PERK inhibitor project, CHO PERK-DD cells, SEAP luminescence, HTS; CHO PERK-DD fusion, SEAP luminescence translation reporter; inhibition, % at 5.6 µM; AID 1416, 2008; Eukaryotic translation initiation factor 2-alpha kinase 3 (Homo sapiens), Q9NZJ5; hit rate 0.17% among 220,000;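 active = inhibition above the mean inhibition of all tested compounds plus 3 SD, set separately per screening campaign, cut at about 2.9% in these data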;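 note: PERK kinase domain activated by AP20187 dimerizer at 100 nM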
Rad51 HR inh = human RAD51 strand exchange inhibitors, primary screen, biochemical, fluorescence. hRad51 DNA strand exchange, fluorescence dequenching. inhibition, % at 10 µM. hit rate 0.085% among 200,000. AID 1385, 2008;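 active = inhibition above 40% at the single screening dose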
Target sequence (Q06609 whole entry, looked up): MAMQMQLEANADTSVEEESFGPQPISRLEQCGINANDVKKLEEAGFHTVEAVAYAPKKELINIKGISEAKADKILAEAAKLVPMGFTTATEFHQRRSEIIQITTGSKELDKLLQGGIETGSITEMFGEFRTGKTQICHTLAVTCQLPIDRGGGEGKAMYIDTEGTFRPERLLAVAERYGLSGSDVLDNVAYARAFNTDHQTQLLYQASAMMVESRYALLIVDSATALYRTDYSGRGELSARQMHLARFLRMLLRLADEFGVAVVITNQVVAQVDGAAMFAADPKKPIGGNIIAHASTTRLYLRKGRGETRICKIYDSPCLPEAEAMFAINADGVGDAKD
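Test system: preformed human Rad51 ssDNA filaments; also added: Donor/quencher-labelled 47-bp dsDNA substrate; doses: 10 µM final, single point; times: 37 °C 15-min filament assembly, 30-min compound preincubation, 15-min exchange; detection: FRET fluorescence dequenching, excitation 485 nm, emission 520 nm; read-out basis: Fluorescence-based percent inhibition, control- and blank-normalised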
Efa HMGR inh = inhibitors of E. faecalis class II HMGR, primary screen, biochemical, Enterococcus faecalis; HMG-CoA reductase (Enterococcus faecalis, mvaE); purified E. faecalis HMGR, NADPH absorbance 340 nm kinetic; inhibition, % at 10 µM; hit rate 0.41% among 190,000;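 active = inhibition above a set limit, the median over all tested compounds plus 3 SD, cut at about 9.5% in these data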;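 note: enzyme runs in reverse so mevalonate oxidation gives rising NADPH absorbance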
TNF necrop inh = inhibitors of TNF-alpha triggered necroptosis, primary screen, cell-based, Jurkat FADD-/-, single concentration | Jurkat FADD-/- TNF necroptosis rescue, ATP luminescence, 24 h; 0 = TNF only, 100 = no-TNF cells | activation (protection from cell death), % at 10 µM | hit rate 0.068% among 220,000 | AID 463075, 2010;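 active = activation, meaning protection from cell death, of at least 50% relative to plate controls; inactive = activation below 50%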;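 note: necroptosis triggered by 40 ng/mL TNF-alpha added together with compound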
L929 necroptosis = inhibitors of zVAD-triggered necroptosis, primary screen, L929 cells. viability rescue, % at 10 µM. hit rate 0.38% among 220,000. L929 zVAD necroptosis rescue, ATP luminescence, 24 h; with zVAD 60 µM. AID 1377, 2008;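 active = activation, scaled between plate controls, above about 75%, limit read from the data; inactive = activation under that limit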
Of the large screens only hits and unclear results are named; the others gave an inactive call.

O=C(CN1N=C(c2ccc(Cl)cc2)CCC1=O)NCCN1CCc2ccccc2C1	none (no result: Rad51 HR inh)
NC(=O)C1Cc2ccccc2CN1S(=O)(=O)c1cccs1 (centres undefined)	Efa HMGR inh 9.7
O=C(CSc1nnnn1-c1ccccc1)N1N=CCC1c1ccccc1 (centres undefined)	TNF necrop inh 97
CN1C(=O)c2ccccc2OC1(C)Cc1ccccc1 (centres undefined)	none
Cc1cscc1NC(=O)/C=C/C(=O)O	PERK inhibitor 3.5 (no result: Efa HMGR inh)
Cc1ccc(CNC(=O)/C=C/c2c(Cl)cccc2Cl)cc1	none
O=C(CCCSc1nc2ccccc2[nH]1)Nc1nnc(C2CC2)s1	none (no result: Rad51 HR inh)
Cc1cc(N2CCOCC2)nc(SCC(=O)OCc2ccccc2)n1	Efa HMGR inh 11 (no result: Rad51 HR inh)
COc1ccc(NC(=S)N(CCN2CCOCC2)Cc2ccccc2F)cc1	Efa HMGR inh 12
CCOC(=O)/C(=N\Nc1cc(Cl)ccc1Cl)N1CC(C)OC(C)C1 (centres undefined)	Rad51 HR inh 41.9 (no result: Efa HMGR inh)
Cn1cccc1C(=O)OCC(=O)N1c2ccccc2NC(=O)C1(C)C	none
Cc1cccc(C)c1NC(=O)CN1C(=O)NC(C)(CCc2ccccc2)C1=O (centres undefined)	Efa HMGR inh 13
CC(O)CNc1cnccn1 (centres undefined)	none
O=C(O)/C=C/c1cn(Cc2ccccc2)nc1-c1ccccc1	Rad51 HR inh 44.4
CC(Nc1nc(-c2ccc3c(c2)NC(=O)CO3)cs1)c1ccccc1 (centres undefined)	TNF necrop inh 83
Fc1ccc(C2=NN(c3ccccc3)C(c3ccco3)C2)cc1 (centres undefined)	Efa HMGR inh 13
COc1cccc2c1C(=O)c1c(O)c3c(c(O)c1C2=O)C[C@@](O)(C(=O)CO)C[C@@H]3O[C@H]1C[C@H](N)[C@H](O)[C@H](C)O1	Rad51 HR inh 66
Cc1cccc(C)c1NC(=S)N(CCCN1CCN(C)CC1)Cc1cccs1	none
CCCNCc1cc(OC)c(OCC(=O)NCCc2ccccc2)cc1Br	none (no result: Rad51 HR inh)
Cc1ccc(NC(=S)NC(=O)CC2CC(C)(C)OC2=O)cc1 (centres undefined)	Efa HMGR inh 28 (no result: Rad51 HR inh)
CSc1nc(C)cc(-c2cc(C(=O)Nc3ccccc3)on2)n1	none (no result: PERK inhibitor, Efa HMGR inh, TNF necrop inh, L929 necroptosis)
CC(=O)C1=C(Nc2ccccc2)CC(C)(O)C(C(C)=O)C1c1ccccc1 (centres undefined)	none (no result: Efa HMGR inh)
CN(C(=O)COC(=O)CNC(=O)c1ccc(Cl)cc1Cl)c1ccccc1	none
COC(=O)c1ccc(-n2c(C)cc(C(=O)CSc3cccc[n+]3[O-])c2C)cc1	Rad51 HR inh 73
Cc1ccccc1-n1cc(CNCc2c(C(=O)N(C)C)nc3ccc(Cl)cn23)cn1	Efa HMGR inh 13.0
CCCCCCCCCCOC(=O)C[N+](C)(C)C/C=C(/C)Cl	none
CN1CCN(C(=O)CC2(CC(=O)O)CCCC2)CC1	Efa HMGR inh 13
COc1ccc(CN(C(=O)COc2ccccc2)c2ccccc2C(=O)O)cc1	none (no result: Efa HMGR inh)
O=C(Cn1ncc2ccccc21)N1CCN(c2cccc(C(F)(F)F)c2)CC1	Efa HMGR inh 18
Cc1cc(=O)[nH]c(N/N=C/c2ccc(N(C)C)cc2)n1	Efa HMGR inh 14
O=c1c2ccccc2c(/C=N/NS(=O)(=O)c2ccccc2)c(O)n1-c1ccccn1	none
Cc1cccc(C)c1NC(=O)Cn1nnnc1N	Efa HMGR inh 13.0
CCN(CC)S(=O)(=O)c1cc(NC(=O)CNc2c(C)n(C)n(-c3ccccc3)c2=O)ccc1C	none
CC(NC(=O)/C(=C\c1ccco1)NC(=O)c1ccccc1Br)C(=O)O (centres undefined)	Efa HMGR inh 10 (no result: Rad51 HR inh)
Cc1nc2c([nH]1)C1(CCN(Cc3ccccc3)CC1)C(C#N)=C(N)O2	Efa HMGR inh 17
C(=N\Nc1nc2ccccc2[nH]1)/C1CCCCC1	none
COc1ccc(N2CCN(C(CNC(=O)C(C)(C)C)c3ccco3)CC2)cc1 (centres undefined)	Efa HMGR inh 11
CC(=O)Nc1ccc(NC(=O)c2ccc(Cl)nc2)cc1	Rad51 HR inh 41.5 (no result: Efa HMGR inh)
Brc1cccc(CNc2nc3ccccc3n2CCN2CCOCC2)c1	none
Cc1[nH]nc2c1C(c1ccsc1)C1=C(CC(C)(C)CC1=O)N2 (centres undefined)	Efa HMGR inh 15
S=c1nc(-c2ccc(Br)cc2)[nH]c2ccccc12	PERK inhibitor 3.0 (no result: Efa HMGR inh)
O=C(CN1C(=O)c2ccccc2S1(=O)=O)NC(Nc1ccccc1F)C(Cl)(Cl)Cl (centres undefined)	none (no result: Rad51 HR inh)
O=C(c1ccccc1Sc1ccc([N+](=O)[O-])cc1Cl)N1CCOCC1	Rad51 HR inh 45
COc1ccc(OC)c(NC(=O)CSc2nc3ccccc3cc2Cc2ccccc2)c1	PERK inhibitor 2.9
O=C(O)/C(=C\c1cccs1)c1ccccc1	Efa HMGR inh 12
O=C(CSc1nnc(COc2cccc3cccnc23)o1)N1CCCC1	Efa HMGR inh 12
Cc1ccccc1OCc1nnc(SCC(=O)Nc2ccc3nc(SCC(=O)Nc4ccccc4)sc3c2)n1C	none (no result: Rad51 HR inh, L929 necroptosis)
Cc1n[nH]c(C)c1S(=O)(=O)N1CCc2ccccc21	none
O=c1c2ccccc2nc(/C=C/c2cccnc2)n1Cc1ccccc1	Rad51 HR inh 48
c1ccc2c(c1)Nc1nccnc1S2	L929 necroptosis 85 (no result: Rad51 HR inh)
CC(=O)Nc1nc(C)c(Oc2ccc(C)cc2)c(=O)[nH]1	none (no result: Efa HMGR inh)
O=C(NCCCN1CCCC1=O)c1nnc(Cc2c(F)cccc2Cl)o1	none
O=C(Nc1ncc(Cc2ccccc2)s1)C1COc2ccccc2O1 (centres undefined)	TNF necrop inh 55
Cn1cccc1C(=O)OCC(=O)N1CC(=O)Nc2ccccc21	Efa HMGR inh 10.8
O=C(CN1CCN(Cc2ccccc2)CC1)N1N=CCC1c1ccccc1 (centres undefined)	none
CC(C)(NC(=O)c1cc(Cl)c2ccccc2c1O)C(=O)O	none (no result: Efa HMGR inh)
COc1cc(NC2c3ccccc3C(=O)N2Cc2ccc3c(c2)OCO3)cc(OC)c1 (centres undefined)	none (no result: Efa HMGR inh)
COC(=O)c1ccc(Cn2nc([N+](=O)[O-])c(Br)c2C)cc1	none (no result: Efa HMGR inh)
COc1ccccc1S(=O)(=O)Cc1ccc(C(=O)NCCN(C)C)o1	none (no result: Efa HMGR inh)
S=c1nc(-c2ccccc2)[nH]c2ccccc12	none
COc1ccc(OC)c(S(=O)(=O)NC(N)=NCCc2ccccc2)c1	none
CC(=O)N/C(=C\c1cccs1)C(=O)O	none
Cc1cc(C(=O)NCc2ccccc2Cl)n(-c2ccccc2)n1	none (no result: Efa HMGR inh)
C=CCn1c(Oc2ccccc2)nc2c1c(=O)n(C)c(=O)n2C	Efa HMGR inh 16
O=C(Nc1cc(Cl)ccc1N1CCOCC1)c1cccnc1Cl	none (no result: Rad51 HR inh, Efa HMGR inh)
O=C(c1ccco1)[C@@H]1[C@@H]2C(=O)N(c3ccc(Br)cc3)C(=O)[C@@H]2C2c3ccccc3C=CN21 (some centres undefined)	none (no result: Efa HMGR inh)
CCOC(=O)c1c(NC(=S)Nc2ccc(OC)cc2)sc2c1CCC2	none
Cc1ccc([N+](=O)[O-])cc1Nc1nc(N2CCOCC2)nc(N2CCOCC2)n1	Efa HMGR inh 10.3
O=C(NC(=S)Nc1ccc2oc(-c3ccncc3)nc2c1)c1ccccc1F	none
